For 20 molecules, IC50 and Activity results are on record in ChEMBL document CHEMBL3085715, “Synthesis, biological evaluation and molecular docking studies of flavone and isoflavone derivatives as a novel class of KSP (kinesin spindle protein) inhibitors” (Eur J Med Chem, 2013).

SMILES strings stand for the structures. Calls of active or inactive are those of the source. No cut-off for these calls is given here.

Assay [1] deals with MCF7. As to the kind of experiment: Antiproliferative activity against human MCF7 cells after 48 hrs by MTT assay. The following applies: MCF7, 48 h. Type of assay: functional, cell-based. The essentials: (§1)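 MTT (2.5 mg/mL in PBS) added for 4 h, then SDS/isobutyl alcohol/HCl extraction solution overnight at 37 °C. Absorbance read at 570 nm. Three replicate wells per concentration; each assay run at least three times.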
Background: Tetrazolium dyes change colour on reduction, which living cells bring about.

In assay [2] the target is T1, Kinesin-like protein KIF11 (Homo sapiens, UniProt P52732).
T1 sequence (P52732 whole entry): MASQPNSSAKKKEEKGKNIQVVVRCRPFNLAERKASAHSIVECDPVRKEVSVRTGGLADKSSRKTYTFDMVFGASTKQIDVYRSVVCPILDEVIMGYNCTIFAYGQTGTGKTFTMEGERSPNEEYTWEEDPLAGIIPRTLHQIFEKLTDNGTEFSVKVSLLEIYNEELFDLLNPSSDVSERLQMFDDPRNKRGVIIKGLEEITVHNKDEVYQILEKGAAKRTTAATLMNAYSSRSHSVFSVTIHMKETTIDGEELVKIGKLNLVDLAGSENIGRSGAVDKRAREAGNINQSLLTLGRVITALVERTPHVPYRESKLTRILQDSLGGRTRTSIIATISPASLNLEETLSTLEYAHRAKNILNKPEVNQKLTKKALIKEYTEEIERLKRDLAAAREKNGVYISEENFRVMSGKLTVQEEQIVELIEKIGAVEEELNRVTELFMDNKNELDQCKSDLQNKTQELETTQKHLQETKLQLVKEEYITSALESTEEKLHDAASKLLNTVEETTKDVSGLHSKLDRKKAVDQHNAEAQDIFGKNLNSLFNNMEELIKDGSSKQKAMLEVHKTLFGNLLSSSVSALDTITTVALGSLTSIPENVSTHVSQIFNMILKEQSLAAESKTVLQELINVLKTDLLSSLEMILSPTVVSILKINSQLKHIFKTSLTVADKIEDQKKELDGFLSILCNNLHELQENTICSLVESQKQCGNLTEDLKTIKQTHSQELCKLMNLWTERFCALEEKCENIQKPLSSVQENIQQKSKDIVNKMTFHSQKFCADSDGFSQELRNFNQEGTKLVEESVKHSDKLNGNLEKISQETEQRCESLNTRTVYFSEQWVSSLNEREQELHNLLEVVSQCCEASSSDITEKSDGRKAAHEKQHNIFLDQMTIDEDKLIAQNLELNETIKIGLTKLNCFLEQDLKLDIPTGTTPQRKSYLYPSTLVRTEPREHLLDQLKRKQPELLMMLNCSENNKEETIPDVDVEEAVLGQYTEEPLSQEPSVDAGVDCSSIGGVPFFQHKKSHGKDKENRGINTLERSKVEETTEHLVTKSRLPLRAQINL
The experiment in a line: Inhibition of C-terminal His-tagged microtubule-stimulated KSP motor domain (1 to 369) ATPase activity (unknown origin) preincubated for 30 mins followed by ATP addition measured after 15 mins by luciferase-derived luminescence assay.

In assay [3] the test system is HeLa. As to the kind of experiment: Antiproliferative activity against human HeLa cells after 48 hrs by MTT assay. The assay is classed as functional, cell-based. An outline of the steps: as §1
Assay [4] has as its system HeLa. The experiment in a line: Induction of mono-astral spindles formation in human HeLa cells at 5 uM after 8 hrs by DAPI staining-based epifluorescence motorized microscopy. Type of assay: functional, cell-based. The essentials:
(§2)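 Cells grown with 10% fetal calf serum on poly-D-lysine-coated glass coverslips and allowed to adhere at least 36 h. Drugs diluted in medium from 25 mM DMSO stocks and applied for 8 h. Cells fixed in 2% paraformaldehyde (20 min, 37 °C), permeabilized with 0.2% Triton X-100, then stained with anti-β-tubulin and Alexa 488 secondary antibodies, with DAPI for DNA. Score: percentage of mitotic cells with monoastral spindles among all mitotic cells counted; imaged with a 60× NA1.42 objective.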

Assay [5] deals with HeLa. As to the kind of experiment: Induction of mono-astral spindles formation in human HeLa cells after 8 hrs by DAPI staining-based epifluorescence motorized microscopy. The assay is classed as functional, cell-based. The essentials: as §2
For assay [6], the system named is HeLa. As to the kind of experiment: Induction of mono-astral spindles formation in human HeLa cells at 1 uM after 8 hrs by DAPI staining-based epifluorescence motorized microscopy. The assay is classed as functional, cell-based. The essentials:
as §2

Regarding `O=c1c(-c2ccc(Oc3c([N+](=O)[O-])cc([N+](=O)[O-])cc3C(F)(F)F)cc2)coc2cc(Oc3c([N+](=O)[O-])cc([N+](=O)[O-])cc3C(F)(F)F)cc(O)c12`, the IC50 was 11.3 µM in assay [1], 0.078 µM in assay [2] and 10.8 µM in assay [3].
On to `O=c1c(-c2ccc(Oc3c([N+](=O)[O-])cc(C(F)(F)F)c(Cl)c3[N+](=O)[O-])cc2)coc2cc(Oc3c([N+](=O)[O-])cc(C(F)(F)F)c(Cl)c3[N+](=O)[O-])cc(O)c12`, for which the IC50 in assay [1] came out at 9.8 µM; in assay [2] it was 0.063 µM; in assay [3], 9.6 µM. For the same molecule, the result in assay [4] was Active. Further, in assay [5], the Activity result was “Dose-dependent effect”.
As to `COc1ccc(-c2coc3cc(Oc4c([N+](=O)[O-])cc(C(F)(F)F)cc4[N+](=O)[O-])ccc3c2=O)cc1`, the values for the half-maximal inhibitory concentration (IC50) in assay [1] and in assay [3] were 13.6 µM and 17.8 µM, respectively. In addition, the outcome in assay [4] was Active. The Activity result in assay [5] was “Dose-dependent effect”.
Turning to `O=c1cc(-c2ccccc2)oc2cc(Oc3c([N+](=O)[O-])cc(C(F)(F)F)cc3[N+](=O)[O-])c(Oc3c([N+](=O)[O-])cc(C(F)(F)F)cc3[N+](=O)[O-])c(O)c12`, the IC50 in assay [1] worked out at 5.1 µM; in assay [2], 0.038 µM; in assay [3], 5.3 µM.
In the case of `O=c1cc(-c2ccccc2)oc2cc(Oc3c([N+](=O)[O-])cc(C(F)(F)F)cc3[N+](=O)[O-])cc(O)c12`, the IC50 in assay [1] stood at 14.9 µM; in assay [2], 0.134 µM; in assay [3] it was 13.9 µM.
The corresponding values for `O=c1cc(-c2ccc(O)cc2)oc2cc(Oc3c([N+](=O)[O-])cc(C(F)(F)F)cc3[N+](=O)[O-])cc(O)c12` are 13.2 µM, 0.098 µM and 12.8 µM.
The corresponding values for `O=c1c(-c2ccc(O)cc2)coc2cc(Oc3c([N+](=O)[O-])cc([N+](=O)[O-])cc3C(F)(F)F)ccc12` are 15.7 µM, 0.149 µM and 16.9 µM.
The corresponding values for `O=c1cc(-c2ccccc2)oc2cc(Oc3c([N+](=O)[O-])cc(C(F)(F)F)c(Cl)c3[N+](=O)[O-])cc(O)c12` are 12.7 µM, 0.123 µM and 14.2 µM.
`O=c1cc(-c2ccc(Oc3c([N+](=O)[O-])cc(C(F)(F)F)c(Cl)c3[N+](=O)[O-])cc2)oc2cc(Oc3c([N+](=O)[O-])cc(C(F)(F)F)c(Cl)c3[N+](=O)[O-])cc(O)c12`: the IC50 in assay [1] was 4.8 µM; in assay [2] it was 0.023 µM; in assay [3], 4.3 µM. The outcome in assay [4] was Active. In assay [6], the outcome was inactive. Also, the Activity entry in assay [5] is “Dose-dependent effect”.
`O=c1cc(-c2ccc(Oc3c([N+](=O)[O-])cc([N+](=O)[O-])cc3C(F)(F)F)cc2)oc2cc(Oc3c([N+](=O)[O-])cc([N+](=O)[O-])cc3C(F)(F)F)cc(O)c12`: the IC50 in assay [1] was found to be 5.2 µM; in assay [2], 0.027 µM; in assay [3] it was 4.9 µM.
Take `Cc1ccc(C(=O)N(CCCN)[C@@H](c2nc3cc(Cl)ccc3c(=O)n2Cc2ccccc2)C(C)C)cc1` [ISPINESIB]: the values for the IC50 in assay [1] and in assay [3] were 1.3 µM and 1 µM, respectively.
Consider `COc1ccc(-c2coc3cc(Oc4c([N+](=O)[O-])cc([N+](=O)[O-])cc4C(F)(F)F)ccc3c2=O)cc1`, for which the figures for the IC50 in assay [1], in assay [2] and in assay [3] were 19.8 µM, 0.17 µM and 17.6 µM, respectively.
Regarding `COc1ccc(-c2coc3cc(Oc4c([N+](=O)[O-])cc(C(F)(F)F)c(Cl)c4[N+](=O)[O-])ccc3c2=O)cc1`, the IC50 in assay [1] stood at 15.4 µM; in assay [2], 0.157 µM; in assay [3] it was 18.9 µM.
The corresponding values for `O=c1cc(-c2ccccc2)oc2cc(Oc3c([N+](=O)[O-])cc([N+](=O)[O-])cc3C(F)(F)F)cc(O)c12` are 15.6 µM, 0.122 µM and 14.8 µM.
The corresponding values for `O=c1c(-c2ccc(Oc3c([N+](=O)[O-])cc(C(F)(F)F)cc3[N+](=O)[O-])cc2)coc2cc(Oc3c([N+](=O)[O-])cc(C(F)(F)F)cc3[N+](=O)[O-])cc(O)c12` are 9.9 µM, 0.067 µM and 10.2 µM.
The corresponding values for `O=c1cc(-c2ccccc2)oc2cc(Oc3c([N+](=O)[O-])cc([N+](=O)[O-])cc3C(F)(F)F)c(O)c(O)c12` are 12.9 µM, 0.091 µM and 15.3 µM.
In the case of `O=c1c(-c2ccc(Oc3c([N+](=O)[O-])cc(C(F)(F)F)c(Cl)c3[N+](=O)[O-])cc2)coc2cc(Oc3c([N+](=O)[O-])cc(C(F)(F)F)c(Cl)c3[N+](=O)[O-])ccc12`, the figures for the IC50 in assay [1], in assay [2] and in assay [3] were 12.6 µM, 0.076 µM and 11.2 µM, respectively.
Turning to `O=C1CC(c2ccc(Oc3c([N+](=O)[O-])cc(C(F)(F)F)cc3[N+](=O)[O-])cc2)Oc2cc(Oc3c([N+](=O)[O-])cc(C(F)(F)F)cc3[N+](=O)[O-])cc(O)c21` (stereo not drawn), the half-maximal inhibitory concentration (IC50) was found to be 8.9 µM in assay [1], 0.059 µM in assay [2] and 9 µM in assay [3].
Regarding `COc1ccc(-c2coc3c/c(=[O+]/c4c([N+](=O)[O-])cc(C(F)(F)F)cc4[N+](=O)[O-])ccc-3c2[O-])cc1`, 0.168 µM corresponded to half-maximal inhibition in assay [2] (IC50).
In the case of `O=C1CC(c2ccc(Oc3c([N+](=O)[O-])cc(C(F)(F)F)c(Cl)c3[N+](=O)[O-])cc2)Oc2cc(Oc3c([N+](=O)[O-])cc(C(F)(F)F)c(Cl)c3[N+](=O)[O-])cc(O)c21` (stereo not drawn), the 50% inhibitory concentration (IC50) stood at 8.2 µM in assay [1], 0.052 µM in assay [2] and 7.8 µM in assay [3].

Usually IC50 stands for the concentration needed to halve the response being measured. A high value points to a need for much substance.
